Reference: ChEMBL document CHEMBL1250551, “Improvement of water-solubility of biarylcarboxylic acid peroxisome proliferator-activated receptor (PPAR) δ-selective partial agonists by disruption of molecular planarity/symmetry” (Bioorg Med Chem, 2010)
≈ marks a conversion by molar mass, not a printed value.

How the values were obtained:
[1] = target: T1, Peroxisome proliferator-activated receptor delta (Homo sapiens, UniProt Q03181); experiment: Partial agonist activity at human recombinant PPARdelta LBD expressed in HEK293 cells co-transfected with Gal4 assessed as beta-galactosidase activity at 1 uM by luciferase based transactivation assay; format: functional, cell-based
T1 sequence (Q03181 whole entry): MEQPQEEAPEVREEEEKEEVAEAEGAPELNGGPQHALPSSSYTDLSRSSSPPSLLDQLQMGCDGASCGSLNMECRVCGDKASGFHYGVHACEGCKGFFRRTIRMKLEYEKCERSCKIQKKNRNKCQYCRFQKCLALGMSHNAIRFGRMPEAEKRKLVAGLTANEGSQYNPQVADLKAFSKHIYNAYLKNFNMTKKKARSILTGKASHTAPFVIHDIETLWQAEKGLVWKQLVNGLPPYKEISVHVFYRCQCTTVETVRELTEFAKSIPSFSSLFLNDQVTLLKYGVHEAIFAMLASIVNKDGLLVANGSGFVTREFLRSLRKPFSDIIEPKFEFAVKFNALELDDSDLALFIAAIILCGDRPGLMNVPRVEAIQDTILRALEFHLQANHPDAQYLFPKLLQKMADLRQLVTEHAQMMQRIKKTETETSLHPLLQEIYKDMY
Procedure, shortened: (§1)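 GAL4-hPPAR LBD fusion transactivation: cells co-transfected with CMX-GAL4N-hPPAR LBD receptor plasmid, TK-MH100x4-LUC reporter and CMX β-galactosidase normalization plasmid. Positive controls (fenofibric acid for PPARα; ciglitazone 100 nM for PPARγ) and test compounds added 6 h later; overnight incubation. Luminescence read after luciferin addition; β-galactosidase absorbance at 405 nm used for normalization.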

[2] = target: T2, Peroxisome proliferator-activated receptor alpha (Homo sapiens, UniProt Q07869); experiment: Partial agonist activity at human recombinant PPARalpha LBD expressed in HEK293 cells co-transfected with Gal4 assessed as beta-galactosidase activity at 1 uM by luciferase based transactivation assay; format: functional, cell-based; procedure, shortened: as §1
T2 sequence (Q07869 whole entry): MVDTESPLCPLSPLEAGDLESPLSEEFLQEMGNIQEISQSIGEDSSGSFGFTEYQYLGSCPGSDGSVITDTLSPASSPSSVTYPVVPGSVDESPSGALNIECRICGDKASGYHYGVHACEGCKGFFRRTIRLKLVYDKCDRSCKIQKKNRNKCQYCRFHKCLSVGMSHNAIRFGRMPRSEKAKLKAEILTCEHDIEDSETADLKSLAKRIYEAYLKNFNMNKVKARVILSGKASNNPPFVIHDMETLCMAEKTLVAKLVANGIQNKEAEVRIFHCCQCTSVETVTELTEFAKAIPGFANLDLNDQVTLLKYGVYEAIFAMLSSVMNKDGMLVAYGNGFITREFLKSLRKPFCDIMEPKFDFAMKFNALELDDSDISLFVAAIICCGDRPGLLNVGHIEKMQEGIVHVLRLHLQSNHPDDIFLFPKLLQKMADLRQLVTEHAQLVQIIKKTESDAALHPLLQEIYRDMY

[3] = target: T3, Peroxisome proliferator-activated receptor gamma (Homo sapiens, UniProt P37231); experiment: Partial agonist activity at human recombinant PPARgamma LBD expressed in HEK293 cells co-transfected with Gal4 assessed as beta-galactosidase activity at 1 uM by luciferase based transactivation assay; format: functional, cell-based
T3 sequence (P37231 whole entry): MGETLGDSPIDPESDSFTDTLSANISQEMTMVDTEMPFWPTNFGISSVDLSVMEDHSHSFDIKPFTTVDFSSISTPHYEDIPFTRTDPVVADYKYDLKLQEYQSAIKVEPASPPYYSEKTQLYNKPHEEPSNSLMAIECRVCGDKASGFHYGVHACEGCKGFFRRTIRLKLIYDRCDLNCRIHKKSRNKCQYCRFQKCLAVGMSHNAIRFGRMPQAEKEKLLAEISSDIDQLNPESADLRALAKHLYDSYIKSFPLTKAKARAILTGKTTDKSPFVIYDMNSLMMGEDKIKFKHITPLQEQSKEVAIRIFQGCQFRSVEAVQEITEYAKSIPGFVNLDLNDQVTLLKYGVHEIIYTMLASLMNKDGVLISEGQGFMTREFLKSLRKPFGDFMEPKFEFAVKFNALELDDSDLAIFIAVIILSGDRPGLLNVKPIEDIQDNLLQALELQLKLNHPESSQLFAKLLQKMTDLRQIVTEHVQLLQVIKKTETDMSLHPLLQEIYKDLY

[4] = target: T1, Peroxisome proliferator-activated receptor delta; experiment: Partial agonist activity at human recombinant PPARdelta LBD expressed in HEK293 cells co-transfected with Gal4 assessed as beta-galactosidase activity by luciferase based transactivation assay; format: functional, cell-based
[5] = target: T2, Peroxisome proliferator-activated receptor alpha; experiment: Partial agonist activity at human recombinant PPARalpha LBD expressed in HEK293 cells co-transfected with Gal4 assessed as beta-galactosidase activity by luciferase based transactivation assay; format: functional, cell-based; procedure, shortened: as §1
[6] = target: T4, Peroxisome proliferator-activated receptor alpha (Homo sapiens) (UniProt Q07869); experiment: Partial agonist activity at human recombinant PPARalpha LBD expressed in HEK293 cells co-transfected with Gal4 assessed as beta-galactosidase activity by luciferase based transactivation assay relative to fenofibric acid; format: functional, cell-based
T4 sequence (whole entry): T2 sequence (Q07869 whole entry)
Procedure, shortened: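 GAL4-based reporter system analogous to the PPARδ assay, using a GAL4 DNA-binding domain–PPARα LBD chimera, TK-MH100x4-LUC reporter and CMX β-galactosidase for normalization. Positive control and test compounds were added 6 h after the preceding step and incubated overnight. Luciferase luminescence was read after luciferin addition, and β-galactosidase by absorbance at 405 nm. Efficacy was expressed relative to fenofibric acid.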

[7] = Thermodynamic aqueous solubility of the compound in 1:15 M of 50% EtOH and phosphate buffer at pH 7.4; format: physicochemical; settings: for solubility thermodynamic: 50% EtOH and phosphate buffer; for solubility: buffer
Procedure, shortened: (§2)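 Thermodynamic solubility: about 1 mg solid ground in agate mortar, suspended in 1.0 mL of either 1:15 M phosphate buffer pH 7.4 or an equal-volume mix of that buffer with EtOH. Shaken 48 h at 25 °C, filtered (0.22 µm), filtrate diluted in DMF and quantified by reversed-phase HPLC-UV (262–295 nm) against a calibration curve, corrected for dilution.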

[8] = Thermodynamic aqueous solubility of the compound in phosphate buffer at pH 7.4; format: physicochemical; procedure, shortened: as §2

Compound | EC50 [2] | EC50 [3] | solubility thermodynamic [7] [µg/mL] | solubility thermodynamic [8] [µg/mL] | other results
CCCC(=O)Oc1ccc(-c2ccc(C(=O)O)cc2)cc1CNC(=O)c1ccc(C(F)(F)F)cc1F | – | – | – | – | EC50 [1]: Not Active
CCCCOc1ccc(-c2c(C)ncc(C(=O)O)c2C)cc1CNC(=O)c1ccc(C(F)(F)F)cc1F | – | Not Active | 17700 (≈ 34100 µM) | 2700 (≈ 5210 µM) | EC50 [4]: 76 nM; EC50 [5]: 4200 nM; Efficacy [6]: 100%
CCCCOc1ccc(-c2cccc(C(=O)O)c2C)cc1CNC(=O)c1ccc(C(F)(F)F)cc1F | – | Not Active | 9950 (≈ 19800 µM) | < 1 | –
CCCCOc1ccc(-c2c(F)ccc(C(=O)O)c2F)cc1CNC(=O)c1ccc(C(F)(F)F)cc1F | Not Active | Not Active | – | 21.7 (≈ 41.3 µM) | EC50 [4]: 5.7 nM; solubility [7]: 10400 µg/mL (≈ 19800 µM)
COCCOc1ccc(-c2ccc(C(=O)O)cc2)cc1CNC(=O)c1ccc(C(F)(F)F)cc1F | – | – | – | – | EC50 [1]: Not Active
O=C(O)c1ccc(-c2ccc(OCCCO)c(CNC(=O)c3ccc(C(F)(F)F)cc3F)c2)cc1 | – | – | – | – | EC50 [1]: Not Active

More lines, main results first:

EC50 [2] | EC50 [3] | solubility thermodynamic [7] [µg/mL] | solubility thermodynamic [8] [µg/mL] | Compound | other results
Not Active | Not Active | – | – | CCCCOc1ccc(-c2ccc(C(=O)O)cn2)cc1CNC(=O)c1ccc(C(F)(F)F)cc1F | –
Not Active | Not Active | – | – | CCCCOc1ccc(-c2ccc(C(=O)O)o2)cc1CNC(=O)c1ccc(C(F)(F)F)cc1F | –
Not Active | – | 985 (≈ 1960 µM) | < 1 | CCCCOc1ccc(-c2ccc(C(=O)O)cc2C)cc1CNC(=O)c1ccc(C(F)(F)F)cc1F | –
Not Active | Not Active | – | – | CCCCOc1ccc(-c2ccc(C(=O)O)nc2)cc1CNC(=O)c1ccc(C(F)(F)F)cc1F | –
Not Active | Not Active | 3220 (≈ 6350 µM) | < 1 | CCCCOc1ccc(-c2ccc(C(=O)O)cc2F)cc1CNC(=O)c1ccc(C(F)(F)F)cc1F | –
– | Not Active | – | 7.62 (≈ 15.5 µM) | CCCCOc1ccc(-c2cncc(C(=O)O)c2)cc1CNC(=O)c1ccc(C(F)(F)F)cc1F | EC50 [4]: 220 nM; EC50 [5]: 4000 nM; solubility [7]: 9030 µg/mL (≈ 18400 µM)
– | Not Active | 375 (≈ 766 µM) | < 1 | CCCCOc1ccc(-c2ccc(C(=O)O)cc2)cc1CNC(=O)c1ccc(C(F)(F)F)cc1F | –
– | Not Active | – | < 1 | CCCCOc1ccc(-c2cccc(C(=O)O)c2)cc1CNC(=O)c1ccc(C(F)(F)F)cc1F | solubility [7]: 1350 µg/mL (≈ 2760 µM)
